Source: ChEMBL document CHEMBL1629601, “In vitro susceptibility of field isolates of Leishmania donovani to Miltefosine and amphotericin B: correlation with sodium antimony gluconate susceptibility and implications for treatment in areas of endemicity” (2009)
≈ marks a conversion by molar mass, not a printed value.

Columns and labels:
Assay type in all cases: functional
Leishmania donovani [1] = experiment: Antimicrobial activity against Leishmania donovani K216 amastigote; settings: read-out: ED50 (the source's name)
Leishmania donovani [2] = experiment: Antimicrobial activity against Leishmania donovani K251 promastigote; settings: read-out: ED50 (the source's name)
Leishmania donovani [3] = experiment: Antimicrobial activity against Leishmania donovani K498 promastigote; settings: read-out: ED50 (the source's name)
Leishmania donovani [4] = experiment: Decrease in LdMT gene expression in Leishmania donovani K192 by RT-PCR method
Outline: (§1)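 VL field isolates of L. donovani. Transcript levels of LdMT or LdRos3 were measured by real-time RT-PCR with SYBR green and analysed by the 2−ΔΔCt method. The expression index is the ratio of gene expression to that of the standard L. donovani strain LdAG83, and a decrease is relative to LdAG83. Values are means of three independent experiments.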

Leishmania donovani [5] = experiment: Antimicrobial activity against Leishmania donovani K149 amastigote; settings: read-out: ED50 (the source's name)
Leishmania donovani [6] = experiment: Decrease in LdRoS3 gene expression in Leishmania donovani K135 by RT-PCR method; outline: as §1
Leishmania donovani [7] = experiment: Decrease in LdMT gene expression in Leishmania donovani K417M20 by RT-PCR method
Outline: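 MIL-resistant M20 parasites were generated by raising the MIL concentration stepwise up to 20 μg/ml. LdMT or LdRos3 expression was quantified by real-time RT-PCR (SYBR green, 2−ΔΔCt method) and reported as an expression index, the ratio to the standard strain LdAG83. A decrease is relative to LdAG83. Values are means of three independent experiments.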

Leishmania donovani [8] = experiment: Decrease in LdRoS3 gene expression in Leishmania donovani K435 by RT-PCR method; outline: as §1
Leishmania donovani [9] = experiment: Decrease in LdMT gene expression in Leishmania donovani K439 by RT-PCR method; outline: as §1
Leishmania donovani [10] = experiment: Decrease in LdRoS3 gene expression in Leishmania donovani K251 by RT-PCR method; outline: as §1
Leishmania donovani [11] = experiment: Decrease in LdMT gene expression in Leishmania donovani K498 by RT-PCR method; outline: as §1
Leishmania donovani [12] = experiment: Decrease in LdMT gene expression in Leishmania donovani K80 by RT-PCR method; outline: as §1
Leishmania donovani [13] = experiment: Antimicrobial activity against Leishmania donovani K192 amastigote; settings: read-out: ED50 (the source's name)
Leishmania donovani [14] = experiment: Antimicrobial activity against Leishmania donovani K133 amastigote; settings: read-out: ED50 (the source's name)
Leishmania donovani [15] = experiment: Decrease in LdMT gene expression in Leishmania donovani K516 by RT-PCR method; outline: as §1
Leishmania donovani [16] = experiment: Decrease in LdMT gene expression in Leishmania donovani K251 by RT-PCR method; outline: as §1
Leishmania donovani [17] = experiment: Antimicrobial activity against Leishmania donovani K429 amastigote; settings: read-out: ED50 (the source's name)
Leishmania donovani [18] = experiment: Antimicrobial activity against Leishmania donovani LdAG83 promastigote; settings: read-out: ED50 (the source's name)
Leishmania donovani [19] = experiment: Decrease in LdMT gene expression in Leishmania donovani K149 by RT-PCR method
Outline: (§2)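 LdMT transcript levels were measured by real-time RT-PCR with SYBR green and analysed by the 2−ΔΔCt method. They are expressed as an expression index, the ratio relative to reference strain LdAG83, and are the mean of three independent experiments.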

Leishmania donovani [20] = experiment: Antimicrobial activity against Leishmania donovani K516 promastigote; settings: read-out: ED50 (the source's name)
Leishmania donovani [21] = experiment: Antimicrobial activity against Leishmania donovani K59 amastigote; settings: read-out: ED50 (the source's name)
Leishmania donovani [22] = experiment: Decrease in LdMT gene expression in Leishmania donovani K131 by RT-PCR method; outline: as §2
Leishmania donovani [23] = experiment: Decrease in LdMT gene expression in Leishmania donovani K111 by RT-PCR method; outline: as §2
Leishmania donovani [24] = experiment: Antimicrobial activity against Leishmania donovani K192 promastigote; settings: read-out: ED50 (the source's name)
Leishmania donovani [25] = experiment: Decrease in LdMT gene expression in Leishmania donovani K132 by RT-PCR method; outline: as §2
Leishmania donovani [26] = experiment: Decrease in LdMT gene expression in Leishmania donovani K429 by RT-PCR method; outline: as §1
Leishmania donovani [27] = experiment: Antimicrobial activity against Leishmania donovani K435 promastigote; settings: read-out: ED50 (the source's name)
Leishmania donovani [28] = experiment: Decrease in LdRoS3 gene expression in Leishmania donovani K429 by RT-PCR method; outline: as §1
Leishmania donovani [29] = experiment: Antimicrobial activity against Leishmania donovani K435 amastigote; settings: read-out: ED50 (the source's name)
Leishmania donovani [30] = experiment: Antimicrobial activity against Leishmania donovani K80 promastigote; settings: read-out: ED50 (the source's name)
Leishmania donovani [31] = experiment: Antimicrobial activity against Leishmania donovani K417 promastigote; settings: read-out: ED50 (the source's name)
Leishmania donovani [32] = experiment: Decrease in LdRoS3 gene expression in Leishmania donovani K132 by RT-PCR method; outline: as §1
Leishmania donovani [33] = experiment: Antimicrobial activity against Leishmania donovani K59 promastigote; settings: read-out: ED50 (the source's name)
Leishmania donovani [34] = experiment: Decrease in LdRoS3 gene expression in Leishmania donovani K149 by RT-PCR method; outline: as §1
Leishmania donovani [35] = experiment: Decrease in LdRoS3 gene expression in Leishmania donovani K131 by RT-PCR method; outline: as §1
Leishmania donovani [36] = experiment: Decrease in LdMT gene expression in Leishmania donovani K133 by RT-PCR method; outline: as §2
Leishmania donovani [37] = experiment: Antimicrobial activity against Leishmania donovani K498 amastigote; settings: read-out: ED50 (the source's name)
Leishmania donovani [38] = experiment: Antimicrobial activity against Leishmania donovani K59M20 promastigote; settings: read-out: ED50 (the source's name)
Leishmania donovani [39] = experiment: Decrease in LdRoS3 gene expression in Leishmania donovani K216 by RT-PCR method; outline: as §1
Leishmania donovani [40] = experiment: Antimicrobial activity against Leishmania donovani LdAG83 amastigote; settings: read-out: ED50 (the source's name)
Leishmania donovani [41] = experiment: Antimicrobial activity against Leishmania donovani K131 promastigote; settings: read-out: ED50 (the source's name)

EC50 (Leishmania donovani [1]): 0.91 µg/mL (≈ 2.23 µM)
EC50 (Leishmania donovani [2]): 0.4 µg/mL (≈ 0.981 µM)
EC50 (Leishmania donovani [3]): 1.32 µg/mL (≈ 3.24 µM)
EC50 (Leishmania donovani [5]): 1.57 µg/mL (≈ 3.85 µM)
EC50 (Leishmania donovani [13]): 1.99 µg/mL (≈ 4.88 µM)
EC50 (Leishmania donovani [14]): 0.93 µg/mL (≈ 2.28 µM)
EC50 (Leishmania donovani [17]): 1.24 µg/mL (≈ 3.04 µM)
EC50 (Leishmania donovani [18]): 1.05 µg/mL (≈ 2.58 µM)
EC50 (Leishmania donovani [20]): 1.62 µg/mL (≈ 3.97 µM)
EC50 (Leishmania donovani [21]): 1.86 µg/mL (≈ 4.56 µM)
EC50 (Leishmania donovani [24]): 1.91 µg/mL (≈ 4.69 µM)
EC50 (Leishmania donovani [27]): 1.16 µg/mL (≈ 2.85 µM)
EC50 (Leishmania donovani [29]): 1.08 µg/mL (≈ 2.65 µM)
EC50 (Leishmania donovani [30]): 1.58 µg/mL (≈ 3.88 µM)
EC50 (Leishmania donovani [31]): 1.72 µg/mL (≈ 4.22 µM)
EC50 (Leishmania donovani [33]): 1.19 µg/mL (≈ 2.92 µM)
EC50 (Leishmania donovani [37]): 1.65 µg/mL (≈ 4.05 µM)
EC50 (Leishmania donovani [38]): > 15 µg/mL
EC50 (Leishmania donovani [40]): 0.85 µg/mL (≈ 2.09 µM)
EC50 (Leishmania donovani [41]): 0.63 µg/mL (≈ 1.55 µM)
SMILES: CCCCCCCCCCCCCCCCOP(=O)([O-])OCC[N+](C)(C)C [MILTEFOSINE]
fold change (FC) (Leishmania donovani [4]): 0.23
fold change (FC) (Leishmania donovani [6]): 1.67
fold change (FC) (Leishmania donovani [7]): 11.3
fold change (FC) (Leishmania donovani [8]): 4.76
fold change (FC) (Leishmania donovani [9]): 4.76
fold change (FC) (Leishmania donovani [10]): 52.63
fold change (FC) (Leishmania donovani [11]): 1.38
fold change (FC) (Leishmania donovani [12]): 1.24
fold change (FC) (Leishmania donovani [15]): 8
fold change (FC) (Leishmania donovani [16]): 7.68
fold change (FC) (Leishmania donovani [19]): 1.08
fold change (FC) (Leishmania donovani [22]): 2.43
fold change (FC) (Leishmania donovani [23]): 3.4
fold change (FC) (Leishmania donovani [25]): 5.5
fold change (FC) (Leishmania donovani [26]): 1.26
fold change (FC) (Leishmania donovani [28]): 8.85
fold change (FC) (Leishmania donovani [32]): 55.55
fold change (FC) (Leishmania donovani [34]): 7.69
fold change (FC) (Leishmania donovani [35]): 11.1
fold change (FC) (Leishmania donovani [36]): 1.5
fold change (FC) (Leishmania donovani [39]): 9.43
